Consider one molecule from BindingDB's records for doi:10.1016/j.bmcl.2018.01.022 (Temple University, 2018).

Bounds are passed on as bounds.

What is called IC50 is the concentration needed to halve the response being measured.

The target in the test is T1, Ribonuclease P protein component (Staphylococcus aureus, UniProt P0A0H5).
T1 sequence (P0A0H5 whole entry): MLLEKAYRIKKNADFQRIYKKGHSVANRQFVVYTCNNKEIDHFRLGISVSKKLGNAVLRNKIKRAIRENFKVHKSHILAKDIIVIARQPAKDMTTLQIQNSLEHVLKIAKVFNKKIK
In words: Inhibition of Staphylococcus aureus RnpA-mediated mRNA degradation after 15 to 30 mins by ethidium bromide staining based agarose gel electrophoresis. A digest of the protocol:
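Recombinant S. aureus RnpA protein of ≥97% purity was tested in vitro for inhibition of its mRNA degradation activity, following the procedure previously described.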

As to `CC(C)c1ccc(OCC(=O)NNC(=S)NC(=O)c2ccno2)cc1`, the IC50 is above 500 µM.
